Measurements from ChEMBL document CHEMBL5257036, “Benzophenone-nucleoside derivatives as telomerase inhibitors: Design, synthesis and anticancer evaluation in vitro and in vivo” (Eur J Med Chem, 2016).
Calls of active or inactive are those of the source. The rule behind the calls is not given here.

Key:
SMMC-7721 = assay: Antiproliferative activity against human SMMC-7721 cells measured after 48 hrs by MTT assay; assay type: functional, cell-based; settings: SMMC-7721, 48 h
Summary of the method: (§1)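 Cells grown to log phase in RPMI 1640 with 10% FBS, seeded at 3 × 10⁴ cells/mL, and preincubated 24 h at 37 °C, 5% CO₂. Compounds were added at pre-set concentrations to 6 wells each, with doxorubicin as reference, and exposed for 48 h. MTT was then added and absorbance read at 570 nm.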

HeLa = assay: Antiproliferative activity against human HeLa cells measured after 48 hrs by MTT assay; assay type: functional, cell-based; summary of the method: as §1
HepG2 = assay: Antiproliferative activity against human HepG2 cells measured after 48 hrs by MTT assay; assay type: functional, cell-based; settings: HepG2, 48 h; summary of the method: as §1
[1] = molecular target: T1, Telomerase reverse transcriptase (Homo sapiens, UniProt O14746); assay: Inhibition of telomerase activity in human SGC-7901 cells incubated for 24 hrs by TRAP-PCR-ELISA assay; assay type: cell-based
T1 sequence (O14746 whole entry): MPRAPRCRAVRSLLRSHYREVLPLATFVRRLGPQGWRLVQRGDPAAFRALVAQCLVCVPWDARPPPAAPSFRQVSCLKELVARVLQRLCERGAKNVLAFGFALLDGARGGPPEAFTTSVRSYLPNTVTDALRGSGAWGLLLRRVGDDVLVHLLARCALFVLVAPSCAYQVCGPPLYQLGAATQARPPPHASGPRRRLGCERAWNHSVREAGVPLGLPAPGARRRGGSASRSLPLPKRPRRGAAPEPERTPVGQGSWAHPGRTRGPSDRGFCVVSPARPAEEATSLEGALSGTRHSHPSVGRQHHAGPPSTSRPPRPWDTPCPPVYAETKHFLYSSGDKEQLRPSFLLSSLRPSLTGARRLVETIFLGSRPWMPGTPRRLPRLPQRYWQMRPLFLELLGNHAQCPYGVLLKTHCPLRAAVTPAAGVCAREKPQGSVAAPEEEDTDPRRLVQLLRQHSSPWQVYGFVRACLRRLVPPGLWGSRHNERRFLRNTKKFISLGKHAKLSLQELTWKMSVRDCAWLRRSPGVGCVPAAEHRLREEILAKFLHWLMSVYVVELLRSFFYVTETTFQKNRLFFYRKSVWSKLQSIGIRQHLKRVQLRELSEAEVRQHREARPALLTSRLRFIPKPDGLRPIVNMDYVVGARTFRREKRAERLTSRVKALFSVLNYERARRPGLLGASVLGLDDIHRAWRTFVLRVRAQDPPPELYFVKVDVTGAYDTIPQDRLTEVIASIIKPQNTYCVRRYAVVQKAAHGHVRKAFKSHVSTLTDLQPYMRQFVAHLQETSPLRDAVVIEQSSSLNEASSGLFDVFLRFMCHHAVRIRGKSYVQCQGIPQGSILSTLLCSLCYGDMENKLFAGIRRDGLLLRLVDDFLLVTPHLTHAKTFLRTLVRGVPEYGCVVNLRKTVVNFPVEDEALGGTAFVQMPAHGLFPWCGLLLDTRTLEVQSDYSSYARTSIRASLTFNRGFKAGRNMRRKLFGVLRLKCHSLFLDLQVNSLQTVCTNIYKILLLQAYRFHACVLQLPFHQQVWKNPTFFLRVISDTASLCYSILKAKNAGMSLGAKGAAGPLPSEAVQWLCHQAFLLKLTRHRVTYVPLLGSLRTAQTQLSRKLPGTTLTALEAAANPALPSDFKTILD
Summary of the method: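 Extract was mixed with TRAP reaction mix, incubated 25 °C for 30 min, then 35 PCR cycles (94/50/72 °C). Products detected by anti-DIG-peroxidase ELISA at 490 nm; mean ± SD.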

SGC-7901 = assay: Antiproliferative activity against human SGC-7901 cells measured after 48 hrs by MTT assay; assay type: functional, cell-based; settings: SGC-7901, 48 h; summary of the method: as §1
[2] = molecular target: T1, Telomerase reverse transcriptase; assay: Inhibition of telomerase activity in human SGC-7901 cells at 0.082 to 60 ug/mL incubated for 24 hrs by TRAP-PCR-ELISA assay; settings: dose 0.082-60 ug/mL

| SMILES | IC50 (SMMC-7721) [µM] | IC50 (HeLa) [µM] | IC50 (HepG2) [µM] | IC50 [1] [µM] | IC50 (SGC-7901) [µM] | inhibition [2] |
| --- | --- | --- | --- | --- | --- | --- |
| COc1ccc(C(=O)c2ccc([N+](=O)[O-])cc2)cc1OC(=O)CCC(=O)OC[C@@H]1C=C[C@H](n2cc(C)c(=O)[nH]c2=O)O1 | 30.5 | 21.1 | 24 | 28.9 | 10.2 | – |
| COc1cccc2c1C(=O)c1c(O)c3c(c(O)c1C2=O)C[C@@](O)(C(=O)CO)C[C@@H]3O[C@H]1C[C@H](N)[C@H](O)[C@H](C)O1 [DOXORUBICIN] | 1.95 | 3.99 | – | – | 3.41 | – |
| COc1cc(OC)c(C(=O)c2ccc(OC)c(OCC(=O)OC[C@@H]3C=C[C@H](n4cc(C)c(=O)[nH]c4=O)O3)c2)cc1OC | 20.1 | 28.6 | 28.6 | – | 31.4 | – |

Second part, the compound after the results:

| IC50 (SMMC-7721) [µM] | IC50 (HeLa) [µM] | IC50 (HepG2) [µM] | IC50 [1] [µM] | IC50 (SGC-7901) [µM] | inhibition [2] | SMILES |
| --- | --- | --- | --- | --- | --- | --- |
| – | – | – | – | – | inactive | COc1ccc(C(=O)c2cc(Br)ccc2Cl)cc1OCC(=O)OC[C@@H]1C=C[C@H](n2cc(C)c(=O)[nH]c2=O)O1 |
| – | 50.2 | – | – | 48.1 | – | COc1ccc(C(=O)c2ccc([N+](=O)[O-])cc2)cc1OCC(=O)OC[C@@H]1C=C[C@H](n2cc(C)c(=O)[nH]c2=O)O1 |
| 40.3 | 36.3 | 38 | – | 29.1 | – | COc1ccc(C(=O)c2ccc(F)cc2)cc1OCC(=O)OC[C@@H]1C=C[C@H](n2cc(C)c(=O)[nH]c2=O)O1 |
| 40.6 | 45.8 | – | – | – | – | COc1ccc(C(=O)c2ccccc2Cl)cc1OCC(=O)OC[C@@H]1C=C[C@H](n2cc(C)c(=O)[nH]c2=O)O1 |
